Assay results: ChEMBL document CHEMBL4651341, “The discovery of a novel series of compounds with single-dose efficacy against juvenile and adult Schistosoma species” (PLoS Negl Trop Dis, 2021)
≈ marks a conversion by molar mass, not a printed value.

Tests used:
Schistosoma mansoni [1] = assay: Concentration required to kill 50% of 42 day old worms 5 days after drug treatment.; format: functional, organism-based; details: Puerto Rican, 120 h
Procedure, shortened: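 Adult S. mansoni were perfused from CD1 mice 6 weeks post-infection and washed. They were cultured 3 pairs per well in 1 mL DMEM with 2 mM glutamine, penicillin/streptomycin and 10% FCS […] at 37 °C, 5% CO2. Viability of individual worms was scored on day 5 (120 h).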

[2] = Mean oral bioavailability in Swiss albino male mice at […] per compound (administered in a mixture of 5 compounds to 3 mice) assessed by LCMS/MS.; note: dose 2.5 mg/kg; format: ADME, organism-based; details: mouse, in vivo
[3] = Mean plasma concentration at 4h in Swiss albino male mice at […] per compound (administered orally in a mixture of 5 compounds to 3 mice) assessed by LCMS/MS.; format: ADME, organism-based; details: mouse, po
[4] = Mean AUC inf in Swiss albino male mice at 1 mg/kg per compound (administered iv in a mixture of 5 compounds to 3 mice) assessed by LCMS/MS.; format: ADME, organism-based; details: male, Swiss albino, mouse, in vivo
Procedure, shortened: (§1)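 Male Swiss albino mice (~30 g), 3 per experiment, mostly dosed as mixtures of 5 compounds iv via the lateral tail vein. Vehicle: 10% DMSO/90% 50 mM Na2HPO4 with 0.5% Tween-80. Blood sampled at 5, 15, 30 min and 1, 2, 4, 8, 24 h. Plasma stored at −20 °C and quantified by LC-MS after acetonitrile precipitation.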

[5] = Mean volume of distribution at steady state in Swiss albino male mice at 1 mg/kg per compound (administered iv in a mixture of 5 compounds to 3 mice) assessed by LCMS/MS.; format: ADME, organism-based; details: mouse, in vivo, read-out: Volume
Procedure, shortened: (§2)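 Male Swiss albino mice (~30 g), 3 per experiment, mostly dosed as mixtures of 5 compounds iv via the lateral tail vein. Vehicle: 10% DMSO/90% 50 mM Na2HPO4 with 0.5% Tween-80. Plasma stored at −20 °C and quantified by LC-MS after acetonitrile precipitation.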

[6] = Percentage of parent compound remaining after incubation for 90 minutes with cyropreserved mouse hepatocytes at a concentration of 1uM compound and […], determined by LCMS; format: ADME, tissue-based, Hepatocyte; details: cryopreserved mouse hepatocytes, read-out: Stability
Procedure, shortened: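 Compound was incubated at 1 µM final (2 µM working solution mixed 1:1 with hepatocyte suspension) in supplemented KHB pH 7.4. Conditions: 37 °C, 5% CO2, gentle mixing, duplicates. Reaction quenched with ice-cold acetonitrile containing standard; analysed by LC-MS/MS. % remaining = AUC at t / AUC at T0.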

[7] = Mean plasma concentration at 24h in Swiss albino male mice at […] per compound (administered orally in a mixture of 5 compounds to 3 mice) assessed by LCMS/MS.; format: ADME, organism-based; details: mouse, po
[8] = Mean half-life in Swiss albino male mice at 1 mg/kg per compound (administered iv in a mixture of 5 compounds to 3 mice) assessed by LCMS/MS.; format: ADME, organism-based; details: mouse, in vivo; procedure, shortened: as §2
[9] = Mean observed clearance in Swiss albino male mice at 1 mg/kg per compound (administered iv in a mixture of 5 compounds to 3 mice) assessed by LCMS/MS.; format: ADME, organism-based; details: male, Swiss albino, mouse, in vivo, read-out: Clearance (converted); procedure, shortened: as §1
Schistosoma mansoni [10] = assay: Concentration required to kill 50% of 21 day old worms 5 days after drug treatment.; format: functional, organism-based; details: Puerto Rican, 120 h
Procedure, shortened: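 Juvenile S. mansoni (Puerto Rican strain) were perfused from CD1 mice 3 weeks post-infection and washed. They were cultured 6–8 per well in 200 µL DMEM with 2 mM glutamine, penicillin/streptomycin and 10% FCS at 37 °C, 5% CO2. Viability of individual worms was scored on day 5 after dosing (120 h).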

[11] = Mean time to peak plasma concentration in Swiss albino male mice at […] per compound (administered orally in a mixture of 5 compounds to 3 mice) assessed by LCMS/MS.; format: ADME, organism-based; details: mouse, po
[12] = Solubility at 25 degC of compound (diluted from DMSO) in PBS at pH 7.4 determined after 24h (1h sonication, 22h shaking, 1h sonication) by LCMS/MS; format: physicochemical
[13] = Concentration required to kill 50% HepG2 cells as detected by MTT staining; format: toxicity, cell-based; details: homo sapiens, read-out: TC50 (the source's name)
[14] = Partition coefficient of compound between n-octanol and PBS (pH7.4); format: physicochemical; details: octanol/water, pH 7.4
Procedure, shortened: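 Shake-flask method using octanol and PBS pH 7.4, each pre-saturated with the other. Compound was shaken 2 h at 850 rpm, 25 °C, then the phases were separated by centrifugation and both layers diluted and analysed by LC-MS/MS. LogD = log(octanol AUC × relative dilution / buffer AUC).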

[15] = male, Swiss albino, read-out: Bioavailability

SMILES | EC50 (Schistosoma mansoni [1]) [nM] | bioavailability [2, 15] [%] | concentration at 4 h [3] [ng/mL] | AUC(0-inf) [4] [ng·h/mL] | Vd [5] [L/kg] | remaining at 1.5 h, 1 µM [6] [%] | concentration at 24 h [7] [ng/mL] | half-life [8] [h] | clearance [9] [mL/min/kg] | EC50 (Schistosoma mansoni [10]) [nM] | Tmax [11] [h] | solubility kinetic at 24 h [12] [µM] | CC50 [13] [nM] | bioavailability [2] [%] | Lipophilicity [14]
CC(C)c1nc2cnc(-c3ccc(F)c(C(F)(F)F)c3)cn2c1-c1ccc2[nH]ncc2c1 | 185 | 81.8 | 371 | 1440 | 3.16 | 41.3 | 60.5 | 7.99 | 5.83 | 174 | 0.667 |  |  |  | 
Fc1c(-c2c(C(F)(F)F)nc3cnc(-c4ccnc(C(F)(F)F)c4)cn23)ccc2[nH]ncc12 | 117 |  |  |  |  | 76.5 |  |  |  | 138 |  | 2.95 (≈ 1.38 µg/mL) | 7000 |  | 
Cc1c(-c2c(C(F)(F)F)nc3cnc(-c4ccc(F)c(C(F)(F)F)c4)cn23)ccc2[nH]ncc12 |  | 65.2 | 250 | 2000 | 7.87 |  | 98.1 | 23.6 | 4.3 | 760 | 0.667 |  |  |  | 
CC(C)c1nc2cnc(-c3cccc(C(F)(F)F)c3)cn2c1-c1c(F)cc(O)cc1F | < 45.5 |  |  |  |  | 30.2 |  |  |  | 93.7 |  | 0.951 (≈ 0.412 µg/mL) | 7500 |  | 
Cc1noc(C)c1-c1cn2c(-c3ccc(O)cc3)cnc2cn1 |  | 0.01 |  | 61.2 | 0.493 |  |  | 0.0609 | 140 | > 25000 | 0.01 |  |  |  | 
Cc1nc2cnc(-c3ccc(F)c(C(F)(F)C(F)(F)F)c3)cn2c1-c1c(F)cc(O)cc1F | 19.5 |  |  |  |  | 31.6 |  |  |  | 20.5 |  | 2.43 (≈ 1.15 µg/mL) | 8800 |  | 
Fc1c(-c2c(C(F)(F)F)nc3cnc(-c4cccc(C(F)(F)F)c4)cn23)ccc2[nH]ncc12 | 25.2 |  |  |  |  | 69 |  |  |  | 41.5 |  |  |  |  | 
Fc1ccc(-c2cn3c(-c4ccc5[nH]ncc5c4)c(C(F)(F)F)nc3cn2)cc1C(F)(F)F | 329 | 91.3 | 322 | 2730 | 6.69 | 56.2 | 208 | 23.3 | 3.08 | 350 | 1.67 |  |  |  | 
Oc1cc(F)c(-c2c(C3CC3)nc3cnc(-c4ccc(F)c(C(F)(F)C(F)(F)F)c4)cn23)c(F)c1 | 10.5 |  |  |  |  | 54.3 |  |  |  | 23.9 |  | 3.14 (≈ 1.57 µg/mL) | 9400 |  | 
Fc1ccc(-c2cn3c(-c4ccc5[nH]ncc5c4F)c(C(F)(F)F)nc3cn2)cc1C1CC1 | 12 | 135 | 131 | 270 | 4.45 |  | 6.53 | 2.82 | 31.5 | 19.3 | 0.67 |  | 10500 |  | 
Fc1c(-c2c(C3CC3)nc3cnc(-c4cccc(S(F)(F)(F)(F)F)c4)cn23)ccc2[nH]ncc12 | 20.7 |  |  |  |  | 80.9 |  |  |  | 35.8 |  | 1.7 (≈ 0.842 µg/mL) | 20700 |  | 
CC(C)c1nc2cnc(-c3ccc(F)c(S(F)(F)(F)(F)F)c3)cn2c1-c1ccc2[nH]ncc2c1F | 11.2 | 83.3 | 381 | 1470 | 3.39 | 68.1 | 71.4 | 8.96 | 5.75 | 8.21 | 2.33 | 0.865 (≈ 0.446 µg/mL) |  |  | 
CC(C)c1cccc(-c2cn3c(-c4ccc5[nH]ncc5c4F)c(C(F)(F)F)nc3cn2)c1 | 5.3 |  |  |  |  | 16.7 |  |  |  | 5.18 |  |  | 12900 |  | 
CC(C)Oc1cc(-c2cn3c(-c4ccc5[nH]ncc5c4F)c(C(F)(F)F)nc3cn2)ccc1F |  |  | 185 | 340 |  |  |  |  |  |  | 0.67 |  | 9250 | 152 | 5.47 =
CC(C)c1nn2cnc(-c3ccc(F)c(C(F)(F)F)c3)cc2c1-c1c(F)cc(O)cc1F | 21.7 | 14.3 | 22.4 | 342 | 1.77 | 42.2 | 0.01 |  | 25.2 | 26.9 | 0.333 | 6.55 (≈ 2.96 µg/mL) | 8900 |  | 
CC(C)c1nc2cnc(-c3ccc(F)c(C(F)(F)F)c3)cn2c1-c1ccc(O)cc1Cl | 102 |  |  |  |  | 20.3 |  |  |  | 127 |  |  |  |  | 
Cc1nc2cnc(-c3cccc(C(F)(F)C(F)(F)F)c3)cn2c1-c1c(F)cc(O)cc1F | 33.9 | 57.1 | 55.8 | 320 | 8.08 | 33.5 | 7 |  | 26.2 | 35.1 | 0.25 | 2.33 (≈ 1.06 µg/mL) | 9300 |  | 
Fc1ccc(-c2cn3c(-c4ccc5[nH]ncc5c4F)c(C(F)(F)F)nc3cn2)cc1C1CCC1 | 45.8 | 121 | 123 | 230 | 3.77 |  | 3.2 | 2.2 | 35.7 | 59.1 | 1.33 |  | 6090 |  | 
